Molecules are shown by their SMILES. Where “and” joins values, the source holds several entries; their conditions need not be identical. Equal values may be shown once. Calls of active or inactive are those of the source. No cut-off for these calls is given here.

Experiment [1] has as its system Rattus norvegicus. Briefly: In vivo galactitol activity by measuring its ability to inhibit galactitol accumulation in diaphragm at 6 mg/Kg/day. It counts as functional. The gist of the method:
(§1)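 Rats (n = 6) fed 20% galactose for 4 days, with compound given in the diet at the stated mg/kg per day. Galactitol accumulation in lens, sciatic nerve or diaphragm is scored as percent inhibition versus the non-treated group, as means of 3–8 drug-treated tissue samples. Dunnett's multiple comparison test applies; NS means p > 0.05.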

Experiment [2] addresses Aldo-keto reductase family 1 member B1 (Bos taurus) (UniProt P16116). Briefly: In vitro aldose reductase inhibitory activity measured by NADPH-dependent inhibition of glyceraldehyde reduction in a partially purified bovine lens preparation at 10E-6 M. The gist of the method:
(§2)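 Aldose reductase partially purified from bovine lens. Inhibition of NADPH-dependent glyceraldehyde reduction is measured at the single stated concentration and reported as percent inhibition, the mean of two determinations.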

The subject of experiment [3] is Mus musculus. Briefly: Antihyperglycemic activity measured as percent decrease in mice plasma glucose at 100 mg/Kg/day. Type of experiment: functional. An outline of the steps:
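Male db/db (C57BL/KsJ) mice, 4–6 per group, dosed at 100 mg/kg per day. Plasma glucose of the drug-treated group is expressed as percent decrease relative to a vehicle-treated control group. Values are mean ± SE, with p < 0.05 marked.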

In experiment [4] the test system is Mus musculus. Briefly: Antihyperglycemic activity measured as percent decrease in mice plasma glucose at 20 mg/Kg/day. It counts as functional. The gist of the method:
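Male db/db (C57BL/KsJ) mice, 4–6 per group, dosed at the stated mg/kg per day. Plasma glucose is expressed as percent decrease versus the vehicle-treated group. Values are mean ± SE.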

Experiment [5] deals with Aldo-keto reductase family 1 member B1 (Bos taurus) (UniProt P16116). Briefly: In vitro aldose reductase inhibitory activity measured by NADPH-dependent inhibition of glyceraldehyde reduction in a partially purified bovine lens preparation at 10E-5 M. An outline of the steps: as §2
Experiment [6] shares this target. Briefly: In vitro aldose reductase inhibitory activity measured by NADPH-dependent inhibition of glyceraldehyde reduction in a partially purified bovine lens preparation at 10E-7 M. An outline of the steps:
as §2

Experiment [7] concerns Rattus norvegicus. Briefly: In vivo galactitol inhibitory activity measured by its ability to inhibit galactitol accumulation in sciatic nerve at 52 mg/Kg/day. Type of experiment: functional. The gist of the method:
(§3)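 Rats (n = 6) fed 20% galactose for 4 days, with compound given in the diet at the stated daily dose. Galactitol accumulation was measured in lens, sciatic nerve and diaphragm, and % inhibition was taken versus the nontreated group. Means are from three to eight drug-treated tissue samples. Dunnett's multiple comparison test was applied, with p > 0.05 reported as not significant.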

Experiment [8] concerns Rattus norvegicus. Briefly: In vivo galactitol inhibitory activity measured by its ability to inhibit galactitol accumulation in sciatic nerve at 3 mg/Kg/day; NS=Not significant (% Inhibition). It counts as functional, organism-based. An outline of the steps:
as §3

Experiment [9] deals with Rattus norvegicus. Briefly: In vivo galactitol inhibitory activity measured by its ability to inhibit galactitol accumulation in lens at 52 mg/Kg/day. Type of experiment: functional. Conditions: Lens of camera-type eye. An outline of the steps:
as §1

In experiment [10] the test system is Rattus norvegicus. Briefly: In vivo galactitol inhibitory activity measured by its ability to inhibit galactitol accumulation in diaphragm at 3 mg/Kg/day. Type of experiment: functional. An outline of the steps:
as §1

In experiment [11] the test system is Rattus norvegicus. Briefly: In vivo galactitol inhibitory activity measured by its ability to inhibit galactitol accumulation in diaphragm at 52 mg/Kg/day. It counts as functional. An outline of the steps: as §1
In experiment [12] the test system is Rattus norvegicus. Briefly: In vivo galactitol inhibitory activity measured by its ability to inhibit galactitol accumulation in lens at 3 mg/Kg/day; NS=Not significant (% Inhibition). Type of experiment: functional, organism-based. Conditions: Lens of camera-type eye. An outline of the steps: as §1
Experiment [13] has as its system Rattus norvegicus. Briefly: In vivo galactitol inhibitory activity measured by its ability to inhibit galactitol accumulation in sciatic nerve at 81 mg/Kg/day. Type of experiment: functional. The gist of the method: as §3
Experiment [14] relates to Rattus norvegicus. Briefly: In vivo galactitol inhibitory activity measured by its ability to inhibit galactitol accumulation in lens at 81 mg/Kg/day. It counts as functional. The note with it: Lens of camera-type eye. The gist of the method: as §3
Experiment [15] deals with Rattus norvegicus. Briefly: In vivo galactitol inhibitory activity measured by its ability to inhibit galactitol accumulation in lens at 6 mg/Kg/day. It counts as functional, Lens of camera-type eye. An outline of the steps:
as §1

For experiment [16], the system named is Rattus norvegicus. Briefly: In vivo galactitol inhibitory activity measured by its ability to inhibit galactitol accumulation in lens at 6 mg/Kg/day; NS=Not significant (% Inhibition). It counts as functional, organism-based. Conditions: Lens of camera-type eye. The gist of the method:
as §1

The test system of experiment [17] is Rattus norvegicus. Briefly: In vivo galactitol inhibitory activity measured by its ability to inhibit galactitol accumulation in diaphragm at 81 mg/Kg/day. Type of experiment: functional. The gist of the method: as §1
Experiment [18] concerns Rattus norvegicus. Briefly: In vivo galactitol inhibitory activity measured by its ability to inhibit galactitol accumulation in lens at 10 mg/Kg/day. It counts as functional. The note with it: Lens of camera-type eye. An outline of the steps:
as §1

In experiment [19] the test system is Rattus norvegicus. Briefly: In vivo galactitol inhibitory activity measured by its ability to inhibit galactitol accumulation in lens at 10 mg/Kg/day; NS=Not significant (% Inhibition). It counts as functional. Conditions: Lens of camera-type eye. An outline of the steps:
as §1

For experiment [20], the system named is Rattus norvegicus. Briefly: In vivo galactitol inhibitory activity measured by its ability to inhibit galactitol accumulation in lens at 79 mg/Kg/day. Type of experiment: functional. The note with it: Lens of camera-type eye. An outline of the steps:
as §3

Experiment [21] deals with Rattus norvegicus. Briefly: In vivo galactitol inhibitory activity measured by its ability to inhibit galactitol accumulation in diaphragm at 79 mg/Kg/day. It counts as functional. The gist of the method:
as §1

The test system of experiment [22] is Rattus norvegicus. Briefly: In vivo galactitol inhibitory activity measured by its ability to inhibit galactitol accumulation in lens at 25 mg/Kg/day. Type of experiment: functional, Lens of camera-type eye. The gist of the method: as §1
For experiment [23], the system named is Rattus norvegicus. Briefly: In vivo galactitol inhibitory activity measured by its ability to inhibit galactitol accumulation in lens at 53 mg/Kg/day. It counts as functional, Lens of camera-type eye. An outline of the steps:
as §1

The subject of experiment [24] is Rattus norvegicus. Briefly: In vivo galactitol inhibitory activity measured by its ability to inhibit galactitol accumulation in sciatic nerve at 79 mg/Kg/day. Type of experiment: functional. The gist of the method: as §3
Experiment [25] concerns Rattus norvegicus. Briefly: In vivo galactitol inhibitory activity measured by its ability to inhibit galactitol accumulation in sciatic nerve at 10 mg/kg/day. Type of experiment: functional. The gist of the method:
as §3

Experiment [26] has as its system Rattus norvegicus. Briefly: In vivo galactitol inhibitory activity measured by its ability to inhibit galactitol accumulation in diaphragm at 10 mg/kg/day. It counts as functional. The gist of the method:
as §1

On to `CN1C(=O)c2ccc(Cl)cc2C12CC(=O)NC2=O` (single isomer, unassigned; (-)), for which, in experiment [1], the inhibition in vivo at 6 mg/kg/day stood at 24%.

For the molecule `O=C1CC2(C(=O)N1)c1ccccc1S(=O)(=O)N2Cc1ccc(Cl)c(Cl)c1` (configuration not stated), the inhibition in experiment [2] came to 0%; in experiment [5], 63%. Moreover, the figures for the Decrease in experiment [3] and in experiment [4] were 27% and less than 15%, respectively.

Consider `CN1C(=O)c2ccc(F)cc2C12CC(=O)NC2=O` (configuration not stated), for which the figures for the inhibition in experiment [2] and in experiment [6] were 74% and 29%, respectively. This molecule showed a Decrease in experiment [3] of less than 15%. Moreover, the inhibition in vivo at 52 mg/kg/day in [7] stood at 71%; in [9] it was 26%; in [11], 68%. Moreover, the inhibition result in experiment [8] and in experiment [12] was “inactive” throughout. The inhibition in vivo at 3 mg/kg/day in [10] worked out at 15%.

In the case of `CN1C(=O)c2cc(Cl)ccc2C12CC(=O)NC2=O` (configuration not stated), the results for the inhibition in experiment [2] and in [6] were 72% and 21%, respectively. In [3], this molecule showed a Decrease of less than 15%. Besides, the inhibition in vivo at 81 mg/kg/day in [13] worked out at 77%; in [14], 54%; in experiment [17] it was 81%. The inhibition in vivo at 6 mg/kg/day in experiment [15] (Rattus norvegicus, Lens of camera-type eye) was 31%. Also, the inhibition result in experiment [16], in [19] and in experiment [12] was “inactive” throughout. Further, the inhibition in vivo at 10 mg/kg/day in [18] is 34%.

Molecule `CN1C(=O)c2ccc(Cl)cc2C12CC(=O)NC2=O` (stereo in doubt; 32) registered a Decrease in experiment [3] of less than 15%. Further, the Inhibition in [15] is 28% and 53%; in [22], 51% and 84% and 81%; in experiment [23] it was 69% and 92% and 90%. In addition, the inhibition in vivo at 79 mg/kg/day in experiment [20] turned out to be 81%; in experiment [21], 92%; in experiment [24] it was 80%.

Turning to `O=C1CC2(C(=O)N1)C(=O)N1CCOc3cc(Cl)cc2c31` (configuration not stated), the figures for the inhibition in experiment [2] and in [6] were 66% and 32%, respectively. The inhibition in vivo at 10 mg/kg/day in experiment [25] is 57%; in experiment [26] it was 88%; in experiment [18], 20%.

One may read the inhibition in vivo as the relative decrease from the control value, in per cent. The inhibition is how much of the control response was suppressed. By Inhibition is commonly meant the change of the read-out against control, counted positive when it falls. High values mean a response far below the control, low ones a response near the control.

The values above are taken from ChEMBL document CHEMBL1126205, “Novel spirosuccinimides with incorporated isoindolone and benzisothiazole 1,1-dioxide moieties as aldose reductase inhibitors and antihyperglycemic agents” (1992).
